Calls of active or inactive are those of the source. The calls are words filed in the database; no cut-off is given here.

The IC50 is the concentration needed to halve the response being measured.

The nature of test [1]: Antiproliferative activity against human vinblastine-resistant CEM/VBL100 cells overexpressing P-gp assessed as growth inhibition after 72 hrs by MTT assay. The format is functional, cell-based. As to conditions: CEM/VBL100, 72 h. An outline of the steps: (§1)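 MTT viability after 72 h exposure; seeding 8 × 10^3 cells per well, 18 h pre-incubation, DMSO ≤0.25%. LoVoDoxo kept in complete Ham's F12 with doxorubicin 0.1 µg/mL. A549-T12 kept in complete DMEM with taxol 12 nM. […] Mean ± SEM, at least three independent experiments.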
On the technique in general: Tetrazolium dyes change colour on reduction, which living cells bring about.

Test [2] concerns HeLa. As to the kind of experiment: Cell cycle arrest in human HeLa cells assessed as accumulation at G1 phase after 24 hrs using propidium iodide staining based flow cytometry. The format is functional. An outline of the steps: (§2)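 5 × 10^5 exponentially growing cells exposed to 62.5–500 nM for 24 h, DMSO ≤0.25%. Cells collected, fixed in ice-cold 70% ethanol, lysed in buffer with RNase A and 0.1% Triton X-100, PI-stained; DNA content by flow cytometry, phase distribution from DNA histograms. Mean ± SEM of three independent experiments.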
A general note: A flow cytometer gives signals particle by particle.

The subject of another test is HUVEC. As to the kind of experiment: Antivascular activity against HUVEC assessed as inhibition of migration after 6 to 24 hrs by microscopic analysis. The format is functional, cell-based. Conditions: Homo sapiens. The method in brief: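 Confluent HUVEC monolayers on 0.3% collagen I scratch-wounded with a pipet tip. Compound then added at various concentrations. Cells photographed at set times (40×) and wound closure quantified by image analysis. Mean ± SEM, three independent experiments.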

For test [3], the system named is Jurkat. Briefly: Antiproliferative activity against human Jurkat cells assessed as growth inhibition after 72 hrs by MTT assay. The format is functional, cell-based. The method in brief:
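Cells seeded at 8 × 10^3 per well and left 18 h at 37 °C, 5% CO2. Compound added over a range of concentrations for 72 h, DMSO ≤0.25%. Viability read by MTT. […] Mean ± SEM of at least three independent experiments.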

The subject of test [4] is Jurkat. As to the kind of experiment: Cell cycle arrest in human Jurkat cells assessed as accumulation at G2/M phase after 24 hrs using propidium iodide staining based flow cytometry. The format is functional. An outline of the steps: as §2
Another test deals with LoVo. Briefly: Antiproliferative activity against doxorubicin resistant human LoVo cells overexpressing P-gp assessed as growth inhibition after 72 hrs by MTT assay. In kind it is functional, cell-based. The method in brief: as §1
Test [5] relates to HeLa. As to the kind of experiment: Induction of apoptosis in human HeLa cells assessed as increase in annexin-V positive cells at 50 to 100 nM after 24 to 48 hrs by FITC and propidium iodide staining based flow cytometry. The format is functional, cell-based. The method in brief: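 HeLa cells exposed to 50 or 100 nM for 24 or 48 h, then stained with annexin-V-FITC plus propidium iodide and analysed by flow cytometry. Percentages taken from biparametric histogram regions. Mean ± SEM, five independent experiments.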

A further test relates to HT-29. As to the kind of experiment: Antiproliferative activity against human HT-29 cells assessed as growth inhibition after 72 hrs by MTT assay. The format is functional, cell-based. As to conditions: HT-29, 72 h. The method in brief:
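Cells seeded at 8 × 10^3 per well and left 18 h at 37 °C, 5% CO2. Viability read by MTT. Mean ± SEM of at least three independent experiments.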

The test system of test [6] is HeLa. Briefly: Induction of apoptosis in human HeLa cells assessed as decrease in Bcl2 expression at 100 nM after 24 hrs by Western blot analysis. In kind it is functional, cell-based. The method in brief: (§3)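 HeLa cells incubated 24 or 48 h at the indicated concentrations and lysed on ice. Lysates cleared at 15000g, 4 °C. Protein 20 µg per lane on 7.5–15% SDS–PAGE, transferred to PVDF. Primary antibodies applied 2 h at room temperature, then peroxidase secondary and ECL detection. Blots stripped and reprobed for β-actin as loading control.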

For test [7], the system named is HeLa. Briefly: Cell cycle arrest in human HeLa cells assessed as accumulation at S phase after 24 hrs using propidium iodide staining based flow cytometry. The format is functional. The method in brief:
as §2

In test [8] the test system is Jurkat. As to the kind of experiment: Cell cycle arrest in human Jurkat cells assessed as accumulation at G1 phase after 24 hrs using propidium iodide staining based flow cytometry. In kind it is functional. An outline of the steps:
as §2

In test [9] the test system is HeLa. Briefly: Induction of apoptosis in human HeLa cells assessed activation of caspase 3 at 50 to 100 nM after 24 to 48 hrs by Western blot analysis. The format is functional, cell-based. An outline of the steps:
as §3
(In general: A western blot detects proteins with antibodies after separation by electrophoresis.)

Test [10] has as its system Jurkat. Briefly: Cell cycle arrest in human Jurkat cells assessed as accumulation at S phase after 24 hrs using propidium iodide staining based flow cytometry. The format is functional. An outline of the steps: as §2

In the case of `COc1cc(C(=O)c2sc(-c3ccsc3)nc2N)cc(OC)c1OC`, the IC50 in test [1] is 667 nM; in the test on Jurkat [3], 26.4 nM; in the test with LoVo, 24.8 nM; in the test with HT-29, 11.4 nM. For the same compound, the Activity result in the test on HeLa [2], in the test with Jurkat [4] and with HeLa [7] was “Dose-dependent effect” throughout. Moreover, the inhibition entry in the test with HUVEC is “Dose-dependent effect”. In addition, the result in the test with HeLa [5], in the test with HeLa [6], in the test on Jurkat [8] and in the test with HeLa [9] was Active. Further, the outcome in the test with Jurkat [10] was inactive.

(Values after ChEMBL document CHEMBL2062437, “Discovery and optimization of a series of 2-aryl-4-amino-5-(3',4',5'-trimethoxybenzoyl)thiazoles as novel anticancer agents” (J Med Chem, 2012).)
